{"source": "ChEMBL document CHEMBL1154461", "about": "“6-Substituted 2-oxo-2H-1-benzopyran-3-carboxylic acid derivatives in a new approach of the treatment of cancer cell invasion and metastasis” (2008)", "key": {"HT-1080 [1]": {"test_system": "HT-1080", "assay": "Antiinvasive activity in human HT1080 cells assessed as number of cells migrated at 1 uM after 48 hrs by Boyden chamber invasion assay"}, "HT-1080 [2]": {"test_system": "HT-1080", "assay": "Antiinvasive activity in human HT1080 cells assessed as number of cells migrated at 10 uM after 24 hrs by Boyden chamber invasion assay", "assay_type": "functional", "settings": "in the assay text read “after 48 hrs” for “after 24 hrs”", "outline": "(§1)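 HT 1080 cells, harvested at 70–80% confluence, were seeded at 6×10⁴ cells per filter in serum-free DMEM with BSA. Transwell filters were coated with human placental type IV collagen. Chambers were incubated 48 h at 37 °C, with media renewed at 24 h. Lower-surface cells were fixed, Giemsa-stained and counted by light microscopy. Results are % of untreated control migration, mean ± s.d., n=3.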"}, "HT-1080 [3]": {"test_system": "HT-1080", "assay": "Antiinvasive activity in human HT1080 cells assessed as number of cells migrated at 0.1 uM after 48 hrs by Boyden chamber invasion assay"}, "HT-1080 [4]": {"test_system": "HT-1080", "assay": "Antiinvasive activity in human HT1080 cells assessed as number of cells migrated at 0.1 uM after 24 hrs by Boyden chamber invasion assay", "assay_type": "functional", "settings": "in the assay text read “after 48 hrs” for “after 24 hrs”", "outline": "as §1"}, "HT-1080 [5]": {"test_system": "HT-1080", "assay": "Antiinvasive activity in human HT1080 cells assessed as number of cells migrated at 10 uM after 48 hrs by Boyden chamber invasion assay"}}, "data": [{"smiles": "CC(C)CC(C(=O)N(C)C(Cc1ccccc1)C(=O)O)C(CSc1ccccc1)C(=O)NO", "note": "(configuration not stated)", "values": [{"measurement": "Cells migrated", "setting": "HT-1080 [1]", "result": 38.45, "unit": "%"}]}, {"smiles": "CC(C)(C)C(=O)OCc1ccc2oc(=O)c(C(=O)Oc3cccc(Br)c3)cc2c1", "values": [{"measurement": "Cells migrated", "setting": "HT-1080 [1]", "result": 48.21, "unit": "%"}, {"measurement": "Activity", "setting": "HT-1080 [2]", "result": 23.64, "unit": "%"}, {"measurement": "Activity", "setting": "HT-1080 [3]", "result": 65.24, "unit": "%"}]}, {"smiles": "CC(=O)OCc1ccc2oc(=O)c(C(=O)Oc3cccc(Br)c3)cc2c1", "values": [{"measurement": "Activity", "setting": "HT-1080 [4]", "result": 39.47, "unit": "%"}, {"measurement": "Cells migrated", "setting": "HT-1080 [1]", "result": 21.81, "unit": "%"}, {"measurement": "Activity", "setting": "HT-1080 [2]", "result": 11.77, "unit": "%"}]}, {"smiles": "CCCCC(=O)OCc1ccc2oc(=O)c(C(=O)Oc3cccc(Br)c3)cc2c1", "values": [{"measurement": "Activity", "setting": "HT-1080 [4]", "result": 92.36, "unit": "%"}, {"measurement": "Cells migrated", "setting": "HT-1080 [1]", "result": 63.25, "unit": "%"}, {"measurement": "Activity", "setting": "HT-1080 [2]", "result": 32.26, "unit": "%"}]}, {"smiles": "CC(=O)NCc1ccc2oc(=O)c(C(=O)Oc3ccccc3)cc2c1", "values": [{"measurement": "Cells migrated", "setting": "HT-1080 [1]", "result": 63.45, "unit": "%"}]}, {"smiles": "O=C(Oc1ccccc1)c1cc2cc([N+](=O)[O-])ccc2oc1=O", "values": [{"measurement": "Cells migrated", "setting": "HT-1080 [1]", "result": 76.68, "unit": "%"}]}, {"smiles": "CC(=O)OCc1ccc2oc(=O)c(C(=O)N(C)c3cccc(Cl)c3)cc2c1", "values": [{"measurement": "Cells migrated", "setting": "HT-1080 [1]", "result": 82.56, "unit": "%"}]}, {"smiles": "Cl.NCc1ccc2oc(=O)c(C(=O)Oc3cccc(Cl)c3)cc2c1", "values": [{"measurement": "Cells migrated", "setting": "HT-1080 [1]", "result": 86.56, "unit": "%"}]}, {"smiles": "CCCCCC(=O)OCc1ccc2oc(=O)c(C(=O)Oc3cccc(Br)c3)cc2c1", "values": [{"measurement": "Activity", "setting": "HT-1080 [4]", "result": 94.25, "unit": "%"}, {"measurement": "Cells migrated", "setting": "HT-1080 [1]", "result": 59.32, "unit": "%"}, {"measurement": "Activity", "setting": "HT-1080 [2]", "result": 33.94, "unit": "%"}]}, {"smiles": "O=C(Oc1cccc(I)c1)c1cc2cc([N+](=O)[O-])ccc2oc1=O", "values": [{"measurement": "Cells migrated", "setting": "HT-1080 [1]", "result": 63.58, "unit": "%"}]}, {"smiles": "CC(=O)NCc1ccc2oc(=O)c(C(=O)Oc3cccc(Br)c3)cc2c1", "values": [{"measurement": "Activity", "setting": "HT-1080 [4]", "result": 34.38, "unit": "%"}, {"measurement": "Cells migrated", "setting": "HT-1080 [1]", "result": 36.94, "unit": "%"}, {"measurement": "Activity", "setting": "HT-1080 [2]", "result": 27.14, "unit": "%"}]}, {"smiles": "Cc1ccc2oc(=O)c(C(=O)Oc3cccc(Cl)c3)cc2c1", "values": [{"measurement": "Activity", "setting": "HT-1080 [4]", "result": 81.5, "unit": "%"}, {"measurement": "Cells migrated", "setting": "HT-1080 [1]", "result": 52.49, "unit": "%"}, {"measurement": "Activity", "setting": "HT-1080 [2]", "result": 27.62, "unit": "%"}]}, {"smiles": "O=C(Oc1cccc(Cl)c1)c1cc2cc(CCl)ccc2oc1=O", "values": [{"measurement": "Activity", "setting": "HT-1080 [4]", "result": 98.35, "unit": "%"}, {"measurement": "Cells migrated", "setting": "HT-1080 [1]", "result": 79.76, "unit": "%"}, {"measurement": "Activity", "setting": "HT-1080 [2]", "result": 67, "unit": "%"}]}, {"smiles": "CC(=O)OCc1ccc2oc(=O)c(C(=O)Sc3ccccc3)cc2c1", "values": [{"measurement": "Activity", "setting": "HT-1080 [4]", "result": 89.45, "unit": "%"}, {"measurement": "Cells migrated", "setting": "HT-1080 [1]", "result": 83.45, "unit": "%"}, {"measurement": "Activity", "setting": "HT-1080 [2]", "result": 73.84, "unit": "%"}]}, {"smiles": "Cl.NCc1ccc2oc(=O)c(C(=O)Oc3cccc(Br)c3)cc2c1", "values": [{"measurement": "Activity", "setting": "HT-1080 [4]", "result": 88.26, "unit": "%"}, {"measurement": "Cells migrated", "setting": "HT-1080 [1]", "result": 79.25, "unit": "%"}, {"measurement": "Activity", "setting": "HT-1080 [2]", "result": 63.58, "unit": "%"}]}, {"smiles": "CC(=O)OCc1ccc2oc(=O)c(C(=O)Oc3cccc(Cl)c3)cc2c1", "values": [{"measurement": "Activity", "setting": "HT-1080 [4]", "result": 95.2, "unit": "%"}, {"measurement": "Cells migrated", "setting": "HT-1080 [1]", "result": 49.11, "unit": "%"}, {"measurement": "Activity", "setting": "HT-1080 [2]", "result": 6.17, "unit": "%"}]}, {"smiles": "Cl.NCc1ccc2oc(=O)c(C(=O)Oc3cccc(I)c3)cc2c1", "values": [{"measurement": "Cells migrated", "setting": "HT-1080 [1]", "result": 25.34, "unit": "%"}]}, {"smiles": "CCC(=O)OCc1ccc2oc(=O)c(C(=O)Oc3cccc(Br)c3)cc2c1", "values": [{"measurement": "Activity", "setting": "HT-1080 [4]", "result": 84.36, "unit": "%"}, {"measurement": "Cells migrated", "setting": "HT-1080 [1]", "result": 40.23, "unit": "%"}, {"measurement": "Activity", "setting": "HT-1080 [2]", "result": 21.32, "unit": "%"}]}, {"smiles": "CCCCCCC(=O)OCc1ccc2oc(=O)c(C(=O)Oc3cccc(Br)c3)cc2c1", "values": [{"measurement": "Activity", "setting": "HT-1080 [4]", "result": 89.36, "unit": "%"}, {"measurement": "Cells migrated", "setting": "HT-1080 [1]", "result": 55.56, "unit": "%"}, {"measurement": "Activity", "setting": "HT-1080 [2]", "result": 35.96, "unit": "%"}]}, {"smiles": "CC(=O)OCc1ccc2oc(=O)c(C(=O)Sc3cccc(Br)c3)cc2c1", "values": [{"measurement": "Activity", "setting": "HT-1080 [4]", "result": 79.58, "unit": "%"}, {"measurement": "Cells migrated", "setting": "HT-1080 [1]", "result": 70.86, "unit": "%"}, {"measurement": "Activity", "setting": "HT-1080 [2]", "result": 67.84, "unit": "%"}]}, {"smiles": "O=C(Oc1cccc(Cl)c1)c1cc2ccccc2oc1=O", "values": [{"measurement": "Activity", "setting": "HT-1080 [4]", "result": 52.4, "unit": "%"}, {"measurement": "Cells migrated", "setting": "HT-1080 [1]", "result": 45.5, "unit": "%"}, {"measurement": "Activity", "setting": "HT-1080 [2]", "result": 35.65, "unit": "%"}]}, {"smiles": "CCCC(=O)OCc1ccc2oc(=O)c(C(=O)Oc3cccc(Br)c3)cc2c1", "values": [{"measurement": "Activity", "setting": "HT-1080 [5]", "result": 24.67, "unit": "%"}, {"measurement": "Activity", "setting": "HT-1080 [4]", "result": 88.55, "unit": "%"}, {"measurement": "Cells migrated", "setting": "HT-1080 [1]", "result": 50.47, "unit": "%"}]}, {"smiles": "CC(=O)OCc1ccc2oc(=O)c(C(=O)Nc3cccc(Cl)c3)cc2c1", "values": [{"measurement": "Activity", "setting": "HT-1080 [4]", "result": 79.55, "unit": "%"}, {"measurement": "Cells migrated", "setting": "HT-1080 [1]", "result": 66.85, "unit": "%"}, {"measurement": "Activity", "setting": "HT-1080 [2]", "result": 42.75, "unit": "%"}]}, {"smiles": "CC(=O)NCc1ccc2oc(=O)c(C(=O)Oc3cccc(I)c3)cc2c1", "values": [{"measurement": "Cells migrated", "setting": "HT-1080 [1]", "result": 23.47, "unit": "%"}]}, {"smiles": "O=C(Oc1cccc(Cl)c1)c1cc2cc([N+](=O)[O-])ccc2oc1=O", "values": [{"measurement": "Cells migrated", "setting": "HT-1080 [1]", "result": 65.78, "unit": "%"}]}, {"smiles": "CC(=O)OCc1ccc2oc(=O)c(C(=O)N(C)c3ccc(Cl)cc3)cc2c1", "values": [{"measurement": "Cells migrated", "setting": "HT-1080 [1]", "result": 98.56, "unit": "%"}]}, {"smiles": "O=C1NC(=O)C(c2ccc(-c3ccccc3)cc2)(N2CCN(c3ccc([N+](=O)[O-])cc3)CC2)C(=O)N1", "values": [{"measurement": "Cells migrated", "setting": "HT-1080 [1]", "result": 41.6, "unit": "%"}]}, {"smiles": "O=C(Oc1cccc(Br)c1)c1cc2cc([N+](=O)[O-])ccc2oc1=O", "values": [{"measurement": "Cells migrated", "setting": "HT-1080 [1]", "result": 35.22, "unit": "%"}]}, {"smiles": "Cl.NCc1ccc2oc(=O)c(C(=O)Oc3ccccc3)cc2c1", "values": [{"measurement": "Cells migrated", "setting": "HT-1080 [1]", "result": 85.53, "unit": "%"}]}, {"smiles": "CC(C)C(=O)OCc1ccc2oc(=O)c(C(=O)Oc3cccc(Br)c3)cc2c1", "values": [{"measurement": "Activity", "setting": "HT-1080 [4]", "result": 54.36, "unit": "%"}, {"measurement": "Cells migrated", "setting": "HT-1080 [1]", "result": 37.8, "unit": "%"}, {"measurement": "Activity", "setting": "HT-1080 [2]", "result": 21.07, "unit": "%"}]}, {"smiles": "O=C(Oc1cccc(F)c1)c1cc2cc([N+](=O)[O-])ccc2oc1=O", "values": [{"measurement": "Cells migrated", "setting": "HT-1080 [1]", "result": 53.56, "unit": "%"}]}, {"smiles": "Cl.NCc1ccc2oc(=O)c(C(=O)Oc3cccc(F)c3)cc2c1", "values": [{"measurement": "Cells migrated", "setting": "HT-1080 [1]", "result": 45.25, "unit": "%"}]}, {"smiles": "CC(=O)OCc1ccc2oc(=O)c(C(=O)Sc3cccc(Cl)c3)cc2c1", "values": [{"measurement": "Activity", "setting": "HT-1080 [4]", "result": 76.54, "unit": "%"}, {"measurement": "Cells migrated", "setting": "HT-1080 [1]", "result": 65.84, "unit": "%"}, {"measurement": "Activity", "setting": "HT-1080 [2]", "result": 61.86, "unit": "%"}]}, {"smiles": "CC(=O)OCc1ccc2oc(=O)c(C(=O)N(C)c3ccccc3Cl)cc2c1", "values": [{"measurement": "Cells migrated", "setting": "HT-1080 [1]", "result": 62.78, "unit": "%"}]}, {"smiles": "CC(=O)NCc1ccc2oc(=O)c(C(=O)Oc3cccc(F)c3)cc2c1", "values": [{"measurement": "Cells migrated", "setting": "HT-1080 [1]", "result": 65.58, "unit": "%"}]}, {"smiles": "CC(=O)NCc1ccc2oc(=O)c(C(=O)Oc3cccc(Cl)c3)cc2c1", "values": [{"measurement": "Cells migrated", "setting": "HT-1080 [1]", "result": 36.58, "unit": "%"}]}]}
